Two compounds from ChEMBL document CHEMBL3603837, “Indole Glucocorticoid Receptor Antagonists Active in a Model of Dyslipidemia Act via a Unique Association with an Agonist Binding Site” (J Med Chem, 2015) can be followed below.

The target in data set [1] is T1, Glucocorticoid receptor (Homo sapiens) (UniProt P04150).
T1 sequence (whole entry): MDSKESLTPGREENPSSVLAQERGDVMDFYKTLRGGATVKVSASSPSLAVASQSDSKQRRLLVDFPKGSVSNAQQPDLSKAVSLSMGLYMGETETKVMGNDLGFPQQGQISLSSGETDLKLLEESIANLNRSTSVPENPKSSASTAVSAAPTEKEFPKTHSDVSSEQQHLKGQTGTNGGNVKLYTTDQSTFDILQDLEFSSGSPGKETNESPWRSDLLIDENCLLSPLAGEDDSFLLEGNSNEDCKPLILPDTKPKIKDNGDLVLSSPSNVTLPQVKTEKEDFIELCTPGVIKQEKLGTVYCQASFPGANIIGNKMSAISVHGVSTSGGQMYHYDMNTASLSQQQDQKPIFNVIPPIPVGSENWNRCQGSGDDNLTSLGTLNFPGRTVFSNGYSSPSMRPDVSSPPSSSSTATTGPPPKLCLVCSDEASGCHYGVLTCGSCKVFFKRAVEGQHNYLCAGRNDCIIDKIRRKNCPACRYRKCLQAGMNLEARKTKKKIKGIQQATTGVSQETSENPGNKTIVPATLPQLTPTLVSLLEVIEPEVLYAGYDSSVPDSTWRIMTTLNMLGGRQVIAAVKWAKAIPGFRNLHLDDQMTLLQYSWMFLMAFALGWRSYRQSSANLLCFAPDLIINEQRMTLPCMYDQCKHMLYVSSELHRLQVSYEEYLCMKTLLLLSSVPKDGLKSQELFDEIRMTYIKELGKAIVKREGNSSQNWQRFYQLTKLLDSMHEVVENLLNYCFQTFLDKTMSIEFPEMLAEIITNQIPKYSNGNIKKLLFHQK
The data set is described as follows: Displacement of [3H]-dexamethasone from human glucocorticoid receptor expressed in HEK293 cells at 10 uM by scintillation counting based radioligand competition binding assay. It counts as cell-based. A digest of the protocol: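 Competition binding with 0.3 nM [3H]-dexamethasone and 20 μg 293-GR lysate per well; nonspecific binding defined with 0.5 μM dexamethasone. Incubated overnight at 4 °C, free ligand removed with charcoal–dextran, then scintillation counting. Percent inhibition at 10 μM was calculated.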
(In general: Displacement assays read how much labelled ligand stays bound in the presence of the test substance.)

The nature of data set [2]: AUC in rat at 1 mg/kg, iv. It is filed as ADME, organism-based. To be noted: in vivo.
Data set [3] can be described thus: Half life in rat at 1 mg/kg, iv. The settings on record: in vivo. It is filed as ADME, organism-based.
Data set [4] in a line: Clearance in rat at 1 mg/kg, iv. It counts as ADME, organism-based. To be noted: in vivo.
Data set [5] in a line: Volume of distribution at steady state in rat at 1 mg/kg, iv. To be noted: in vivo, read-out: Vdss. It is filed as ADME, organism-based.
Data set [6] in a line: AUC in rat at 3 mg/kg, po. It is filed as ADME, organism-based. The settings on record: in vivo.
Data set [7] is described as follows: Half life in rat at 3 mg/kg, po. The settings on record: in vivo. It is filed as ADME, organism-based.
Data set [8] can be described thus: Tmax in rat at 3 mg/kg, po. It is filed as ADME, organism-based. The settings on record: in vivo.
Data set [9] can be described thus: Cmax in rat at 3 mg/kg, po. It is filed as ADME, organism-based. On the set-up: dose 3 mg/kg, route oral. To be noted: in vivo.
Data set [10] can be described thus: Oral bioavailability in rat at 3 mg/kg. It counts as ADME, organism-based. The settings on record: in vivo.
Data set [11] relates to Syrian golden hamster. Description: Reduction in LDL level in high fat and high cholesterol diet fed Syrian golden hamster at 30 mg/kg, po qd for 14 days. It is filed as functional. The settings on record: Mesocricetus auratus, 336 h. A digest of the protocol:
(§1)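 Groups of Syrian golden hamsters (n = 6) kept on a high fat, high cholesterol diet for 14 days, dosed orally at 30 mg/kg once daily. Plasma HDL and LDL compared against untreated HFHC controls; mean with standard errors.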

For data set [12], the system named is Syrian golden hamster. Description: Increase in HDL level in high fat and high cholesterol diet fed Syrian golden hamster at 30 mg/kg, po qd for 14 days. It is filed as functional, Mesocricetus auratus. The method, boiled down: as §1
Data set [13] has as its system Rattus norvegicus. The data set is described as follows: Prevention of atypical antipsychotic quetiapine associated weight gain in Wistar rat at 10 mg/kg, po for 14 days. It counts as functional, organism-based. The method, boiled down: (§2)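 Prophylactic protocol in lean female Wistar rats (n = 9−10 per group). A dose response of test compound was given orally together with quetiapine at a fixed 10 mg/kg, concurrently for 14 days.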

Data set [14] deals with Rattus norvegicus. The data set is described as follows: Toxicity in Wistar rat model of atypical antipsychotic quetiapine-induced weight gain assessed as effect on food intake at 10 mg/kg, po for 14 days. It counts as organism-based. To be noted: in vivo, 336 h. A digest of the protocol:
as §2

SMILES strings stand for the structures. The source made the active and inactive calls.

Take `COc1cc(F)ccc1-c1c(CN(C)Cc2ccccc2)[nH]c2c(N)cc(F)cc12`: the result in [1] was inactive.
Usually AUC stands for concentration integrated over time. A high value points to high exposure. The term half-life denotes the time needed for the level to fall by half in the phase considered. Read a high half-life as slow decline. As usually defined, the clearance is the rate of elimination divided by the concentration. A low value points to a low capacity for elimination. By Tmax is commonly meant the time from dosing to the highest level. For orientation: Cmax means the highest concentration seen after dosing. One may read the bioavailability as the share of a dose that reaches the circulation, judged against a reference dose that is usually intravenous. Low readings indicate poor availability, high ones good availability. By inhibition in vivo is commonly meant the change of the read-out against control, counted positive when it falls. High values mean a response far below the control, low ones a response near the control. With `COc1cc(F)ccc1-c1c(CN(C)Cc2ccccc2)[nH]c2c(NS(C)(=O)=O)cc(C(C)C)cc12`, the AUC in [2] was found to be 315 ng·h/mL; in data set [6], 488 ng·h/mL. In addition, the half-life is 3.96 h in [3] and 3.31 h in data set [7]. Besides, the clearance in data set [4] came out at 58.2 mL/min/kg. For the same compound, in data set [5], the Vd stood at 13.8 L/kg. In data set [8], the time to peak (Tmax) is 4 h. This compound also gave a Cmax in [9] of 63.3 ng/mL. The compound further displayed a bioavailability in data set [10] of 51.9%. In the data set with Syrian golden hamster [11], this compound had an inhibition in vivo at 30 mg/kg of 74%. Further, the Activity is 73% in the data set on Syrian golden hamster [12] and “Non-toxic” in the data set with Rattus norvegicus [14]. For the same compound, the inhibition entry in the data set with Rattus norvegicus [13] is “Active”.
